In PubChem BioAssay AID720543 (The Scripps Research Institute Molecular Screening Center, 2013):
Hit rate of the full screen: of about 370,000 compounds, about 2,000 (0.54%) were called active. This is one part of a sample in which actives are shown more often than they occur. Unmarked numbers belong to inactive results.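 How the source made its calls: active means inhibition exceeding the mean over every tested compound plus 3 SD (cut at about 30% in these data); inactive means the rest.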

Each compound was assayed against (Lyso)-N-acylphosphatidylethanolamine lipase (Mus musculus) (UniProt Q8VD66) (assay: mouse ABHD4 hydrolase activity blockers – biochemical, fluorescence polarization, primary screen (AID 720543;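 further: 0% = plate median of compound wells and 100% = S159A mutant with DMSO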)). Conditions: purified mABHD4, FP-Rh probe fluorescence polarization; at 8.92 µM; stronger effect = higher value.
Sequence of (Lyso)-N-acylphosphatidylethanolamine lipase (Mus musculus) (Q8VD66 whole entry, looked up): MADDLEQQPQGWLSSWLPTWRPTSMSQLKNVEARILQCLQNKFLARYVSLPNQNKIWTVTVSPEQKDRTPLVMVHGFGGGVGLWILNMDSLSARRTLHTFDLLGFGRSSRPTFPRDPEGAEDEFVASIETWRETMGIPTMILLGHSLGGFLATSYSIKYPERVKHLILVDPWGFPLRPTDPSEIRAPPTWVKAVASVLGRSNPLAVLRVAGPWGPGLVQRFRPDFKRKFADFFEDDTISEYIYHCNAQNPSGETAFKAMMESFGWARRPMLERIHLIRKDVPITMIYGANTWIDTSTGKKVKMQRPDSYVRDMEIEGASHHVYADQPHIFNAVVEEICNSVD
Summary of the method: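 Doses – 8.92 µM, single dose · Material – wild-type mouse ABHD4 protein · Replication – single well per compound (singlicate) · Measure – percent inhibition of probe binding, normalized to plate controls · Schedule – 45 min compound pre-incubation plus 60 min probe step, 25 °C · Detection – fluorescence polarization with parallel and perpendicular emission, 525/598 nm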

| SMILES | inhibition |
| --- | --- |
| Cc1ccc(S(=O)(=O)N2CCCC2C(=O)NCc2ccco2)cc1 (centres undefined) | 5.4% |
| O=C1[C@@H](c2ccccc2)[C@@H](c2ccccc2)N1c1ccccc1 | -3.86% |
| Cc1ccc2c(C(=O)CN3CCCC3)c(C)[nH]c2c1 | 0.49% |
| Cc1cccc(N2CCN(C(=O)c3ccccc3NC(=O)C3CCCCC3C(=O)O)CC2)c1 (centres undefined) | 2.26% |
| COC(=O)C1CCCCN1C(=O)c1ccc(OC2CCN(C(C)=O)CC2)c(OC)c1 (centres undefined) | -4.35% |
| CCn1c(=O)n2n(c1=O)[C@@]1(C=C3CCCC[C@H]32)N=C(NC(=O)c2ccccc2)N(Cc2ccccc2)[C@H]1Cc1ccccc1 | 5.91% |
| O=S1(=O)c2ccc(Br)cc2-n2nncc2CN1Cc1cccc(Cl)c1 | -5.52% |
| COC(=O)C[C@@H]1CC[C@@H]2[C@@H](COc3ccc(NC(=O)Nc4ccc(F)c(F)c4)cc3C(=O)N2C)O1 | 4.06% |
| O=c1[nH]n(-c2ccc([N+](=O)[O-])cc2)c(=O)c2ccccc12 | 59.3% (active) |
| OCCNCCOc1ccc(Cl)c(Cl)c1 | 3.5% |
| Oc1ccc(N=Cc2sc3ccccc3c2Cl)cc1 | 88.4% (active) |
| CCOC(=O)[C@H]1Nc2ccc(Cl)cc2[C@@H]2[C@H]1C1CC(c3ccccc31)N2C(=O)OCc1ccccc1 (some centres undefined) | 46.2% (active) |
| CC(C)(C)C(=O)OCc1nc(-c2ccc(O)c(O)c2)cs1 | 39.5% (active) |
| COc1cc(/C=C/C(=O)n2cnc3ccccc32)cc(OC)c1OC | -5.44% |
| Cc1ccc(CN2CCCCC(NC(=O)C3CCCCC3)C2=O)cc1 (centres undefined) | -4.62% |
| CC1CN(Cc2nc3c(c(=O)n(C)c(=O)n3C)n2Cc2cccc(Cl)c2)CC(C)O1 (centres undefined) | 4.39% |
| [O-][n+]1ccc(OCc2ccccc2)cc1 | 1.3% |
| CCC(=O)Nc1ccc2c(c1)C(=O)N(C)[C@@H]1CC[C@@H](CC(=O)NCCc3ccccc3)O[C@H]1CO2 | -0.19% |
| CCOCCOCCC(C(=O)O)P(=O)(c1ccccc1)c1ccccc1 (centres undefined) | 4.54% |
| Cc1cc(C(=O)COc2ccccc2[N+](=O)[O-])c(C)n1-c1cccc(S(=O)(=O)N2CCOCC2)c1 | -5.94% |
| CN1C[C@]2(C=C3CCCCC3n3c(=O)n(-c4ccccc4)c(=O)n32)N=C1NC(=O)c1ccccc1 (some centres undefined) | 0.57% |
| CC(=O)N1N=C(c2ccncc2)OC1(Cc1ccccc1)Cc1ccccc1 | -3.49% |
| O=C(NCC1COc2ccccc2O1)c1ccc(NC(=O)c2cc(F)ccc2F)cc1 (centres undefined) | 5.07% |
| COC(=O)C1=C(C)N(Cc2ccc(C(F)(F)F)cc2)C(=NCc2ccccc2)NC1c1ccccc1C(F)(F)F (centres undefined) | 6.99% |
